Bioassay records from PubChem.
Most compounds without a hit are left out; they make up all but 2.7% or so of the library.
NTR1 ag: activates human neurotensin receptor 1; P30989; NTR1-U2OS beta-arrestin-GFP spot imaging, agonist mode; activation, % at 20 µM; 330,000 compounds, 0.17% hits; AID 493036;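 active = activation at or above 40% of the spot to cytoplasm intensity ratio, with at least 20 cells analyzed; inconclusive = wells under 20 cells, flagged as cytotoxic or low count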;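 note: 0% = DMSO without peptide and 100% = 100 nM NTR1 peptide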
PREPL inh: inhibits the human prolyl oligopeptidase-like enzyme; inhibition, % at 5.96 µM; AID 2751; 320,000 compounds, 0.68% hits; recombinant PREPL, fluorescence polarization activity-based probe;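 note: 0% = enzyme with DMSO and 100% = wells lacking enzyme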
Target sequence (Q4J6C6 whole entry, looked up): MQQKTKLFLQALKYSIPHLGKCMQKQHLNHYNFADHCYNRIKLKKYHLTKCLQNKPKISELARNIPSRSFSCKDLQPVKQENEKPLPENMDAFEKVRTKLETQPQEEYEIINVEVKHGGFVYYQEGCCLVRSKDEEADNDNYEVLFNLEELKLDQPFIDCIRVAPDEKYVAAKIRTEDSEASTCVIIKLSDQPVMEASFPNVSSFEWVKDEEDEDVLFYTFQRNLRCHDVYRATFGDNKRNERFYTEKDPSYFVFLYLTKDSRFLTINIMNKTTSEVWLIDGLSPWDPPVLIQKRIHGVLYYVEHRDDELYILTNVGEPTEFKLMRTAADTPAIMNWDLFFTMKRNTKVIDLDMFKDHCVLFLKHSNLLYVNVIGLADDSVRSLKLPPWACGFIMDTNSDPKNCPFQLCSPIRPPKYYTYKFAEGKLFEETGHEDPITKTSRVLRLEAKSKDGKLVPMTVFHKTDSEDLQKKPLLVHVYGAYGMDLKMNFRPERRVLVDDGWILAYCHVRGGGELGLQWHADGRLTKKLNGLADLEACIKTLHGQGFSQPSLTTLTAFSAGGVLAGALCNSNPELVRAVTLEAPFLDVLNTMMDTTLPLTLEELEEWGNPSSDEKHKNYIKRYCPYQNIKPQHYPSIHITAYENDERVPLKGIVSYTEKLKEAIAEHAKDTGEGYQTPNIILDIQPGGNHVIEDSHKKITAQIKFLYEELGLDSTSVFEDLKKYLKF
Hep lipid drop: modulators of hepatic lipid droplet formation | AML12 mouse hepatocytes, oleate lipid droplets, BODIPY imaging | inhibition, % at 6.5 µM | 240,000 compounds, 0.4% hits;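 active = lipid droplet intensity inhibited by at least 50%, with more than 500 cells counted; inconclusive = wells with under 300 cells, treated as cytotoxic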
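Assay system: AML12 hepatocytes (mouse); Probe or stimulus: oleic acid at 100 µM to induce lipid droplet formation; Dosing: compound at 6.5 µM only; Schedule: compound with oleate, overnight; Detection: fluorescence imaging, 20x objective, two fields per well; Measure: % inhibition of lipid droplet signal.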
MC4R antagonist: human MC4R antagonism in cAMP assay | P32245 | MC4R-expressing cells, MTII-stimulated cAMP, LANCE TR-FRET | inhibition, % at 6.5 µM | 360,000 compounds, 0.48% hits | AID 540295;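 active = inhibition above its plate's cutoff, the mean of tested wells on that plate plus 3 SD, cut at about 29% in these data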;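 note: 0% = Melanotan II alone and 100% = Melanotan II plus saturating MCL0020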
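System: U2OS cells stably expressing human melanocortin 4 receptor (MC4R). Reagent: Melanotan II challenge after compound preincubation. Doses: 6.5 µM. Times: 30-min compound, 1-h challenge, 1-h detection, room temperature. Measured by: TR-FRET with Eu-cAMP and labeled anti-cAMP, 671 nm. Replicates: singlicate.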
MC4R ag barr: activates human MC4R beta-arrestin recruitment; P32245; U2OS MC4R beta-arrestin complementation, luminescence; percent of melanotan II response, DMSO zero; activation, % at 8.9 µM; 360,000 compounds, 0.98% hits;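 active = activation above a per-plate cutoff, the mean activation of sample wells on that plate plus 3 SD, cut at about 8% in these data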
m5-HT2A agonist: agonists of mouse serotonin 5-HT2A receptor (HTR2A); activation, % at 7.6 µM; 360,000 compounds, 0.66% hits; CHO-K1 mHTR2A beta-arrestin complementation, luminescence; percent of 30 µM serotonin response;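 active = activation above a run cutoff, the mean activation of all tested compounds plus 3 SD, cut at about 14% in these data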;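 note: 0% = plate median of compound wells and 100% = 30 µM serotonin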
PREPL inh cf: human PREPL inhibition, confirmation; shares compounds with PREPL inh; recombinant PREPL, fluorescence polarization activity probe; inhibition, % at 5.96 µM; 2,000 compounds, 67% hits;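 note: 0% = protein with DMSO and 100% = wells lacking protein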
An asterisk follows results filed as active; ? = inconclusive; / = no result shown. Cut-off read from the data, not from the text of the source, unless noted: active = inhibition above about 43%; inactive = the rest.

SMILES	NTR1 ag	PREPL inh	Hep lipid drop	MC4R antagonist	MC4R ag barr	m5-HT2A agonist	PREPL inh cf
O=C(C[C@H]1C/C=C\C[C@@H](Cc2ccc(F)cc2)C(=O)OC[C@H]2CCCN2C1=O)NCCO	0.7	46.7*	/	4.2	-2.2	11.5	48.3*
CSCCCN1CCC(n2nccc2NC(=O)CCCc2ccccc2)CC1	-0.3	19.3	1.2	3.3	-3.9	-0.9	/
CCOC(=O)C1CCN(Cc2cc(=O)oc3c(C)c(C)ccc23)CC1	-0.6	43.5*	-3.3	0.2	-0.2	-4.6	34.6
N#Cc1ccccc1OCC(=O)OCC(=O)NC1CC1	0.8	14.1	/	14.4	-0.7	-2.9	/
Cc1nc2ccccc2c(=O)n1/N=C/c1ccc(O)c(O)c1O	0.3	45.3*	4.6	8.9	-0.6	2.5	38.2
COc1cc(/C=N\NC(=O)c2ccc(Cn3cc(Br)c([N+](=O)[O-])n3)o2)cc(OC)c1O	-0.8	51.2*	5.0	-0.6	-2.5	3.3	41.5
Cc1cc(C)nc(SCC(=O)c2ccc(F)cc2F)n1	-0.7	4.8	1.6	1.2	-1.6	-1.0	/
CCN1/C(=C/c2ccc3ccccc3[n+]2CC)C=Cc2ccccc21	3.2	46.8*	-151.8	-51.2	-6.0	-5.3	49.3*
O=S(=O)(c1ccccc1)N1CCCCC1CCc1ccccc1 (configuration not stated)	/	/	/	14.0	2.6	-0.1	/
CC(=O)Nc1cc(-c2ccc(C(=O)NC3CC3)cc2)cn2c(-c3ccc(F)c(Cl)c3)cnc12	/	/	/	21.8	8.2	-1.4	/
C#CCOCCOCCOCCNc1nc(N2CCN(C(=O)C(Cc3cc4ccccc4[nH]3)n3cc(C(N)C(C)CC)nn3)CC2)nc(N2CCN(C(=O)C(Cc3cc4ccccc4[nH]3)n3cc(C(N)C(C)CC)nn3)CC2)n1 (configuration not stated)	0.7	49.5*	-11.1	/	/	/	62.0*
O=C(NCC1(N2CCCCC2)CCCCC1)C1CC(=O)N(c2ccc3c(c2)OCCO3)C1 (configuration not stated)	-0.1	15.4	5.0	4.1	-1.3	4.1	/
COc1ccccc1C(O)(c1ccccc1)c1ccccc1OC	/	/	/	-1.5	3.2	0.8	/
CCCCNC(=O)C1(C)CCN1C(=O)c1cc(F)ccc1C (configuration not stated)	/	/	/	-6.3	-0.4	-1.4	/
Cc1ccc(NC(=O)c2cc(S(=O)(=O)N3CCOCC3)cn2C)cc1F	-0.5	8.5	-4.3	13.6	0.1	-3.0	/
CC1=Nc2ccccc2/C1=C\c1sc(Nc2ccc(C)cc2)nc1O	9.1	52.0*	?	-18.6	-2.4	-4.9	45.7*
CCOc1ccc(OCC)c(NC(=O)CN2CCN(c3cc(C)ccc3C)CC2)c1	0.6	49.7*	/	12.4	0.3	-3.7	34.8
CCN(CC)c1ccc(-n2cc3c(=O)n(C)c(=O)n(C)c3c2)cc1	4.0	48.9*	-2.8	-10.5	-1.7	-2.0	48.4*
CCCCC(CC)C(=O)Nc1cc(C(=O)NCCC)ccc1N1CCC2(CC1)CC(c1ccccc1)=NO2 (configuration not stated)	-0.9	50.4*	17.5	13.2	-1.4	-11.6	55.4*
CN(c1ccccc1)S(=O)(=O)c1cccc(C(=O)OCC(=O)NCc2ccccc2)c1	4.6	11.8	/	13.7	1.0	0.0	/
CC(C)NC(=O)N1Cc2cc(C(=O)NC3CCC3)nc(-c3cccc(-c4cncnc4)c3)c2[C@H]1CCO	/	/	/	/	/	1.2	/
CCOc1ccc(-c2c(=O)n(OCc3ccccn3)c3ccccc3[n+]2[O-])cc1	0.9	68.0*	/	-7.0	-2.9	-3.1	50.3*
Cc1nc2ccc(F)cc2cc1C(=O)NCc1ccco1	1.1	7.2	-14.6	3.6	0.4	-4.2	/
NC(=S)NN=C1CCCCCCCCC1	/	/	/	17.7	0.6	3.0	/
O=C(O)c1cccc(NC(CNS(=O)(=O)c2ccc(Cl)cc2)c2ccccc2)c1 (configuration not stated)	0.5	28.6	4.2	10.8	-1.3	-1.9	/
SMILES	NTR1 ag	PREPL inh	Hep lipid drop	MC4R antagonist	MC4R ag barr	m5-HT2A agonist	PREPL inh cf
O=C(NC1CCCCC1)C(c1ccccc1)N(Cc1ccc2c(c1)OCO2)C(=O)c1cnsn1 (configuration not stated)	3.2	45.7*	11.5	10.2	-2.8	-4.2	33.0
CN1CCN(CC(=O)Nc2nnc(-c3cccs3)s2)CC1	-1.7	2.7	5.6	-6.1	1.8	1.2	/
COc1ccc(NC(=O)Nc2cccc3c2O[C@@H](CN(C)CC2CCCCC2)[C@@H](C)CN([C@H](C)CO)C3=O)cc1	0.2	56.5*	/	2.2	-0.5	1.5	51.3*
C[C@H]1CN([C@@H](C)CO)C(=O)c2cccc(NS(=O)(=O)c3ccc(Cl)cc3)c2O[C@@H]1CN(C)CC1CCCCC1	0.3	60.6*	/	4.8	-1.6	-5.4	50.1*
CN1C2CCC1/C(=C\c1ccc(F)cc1)C(=O)/C2=C/c1ccc(F)cc1	2.6	-0.6	4.3	7.2	2.8	-6.4	/
Cc1c(NC(=O)Nc2cc(F)c(F)cc2Cl)c(=O)n(-c2ccccc2)n1C	0.3	-6.8	/	-3.8	-0.8	2.6	/
CCOC(=O)C1(CCOc2ccccc2)CCN(Cc2cc(OC)ccc2OC)CC1	0.2	49.8*	-4.5	1.9	0.1	-6.2	38.5
COc1ccc2c(c1)CCc1cc(C(=O)N3CCN(c4ccc(N5CCOCC5)nn4)CC3)sc1-2	13.1	52.8*	-2.9	-2.8	-1.0	3.7	55.8*
CCOc1ccc(OCC)c(NC(=O)CN2CCN(c3cccc(C)c3)CC2)c1	6.6	31.0	-4.6	10.0	2.5	7.8	/
Cc1cccc(C(=O)Oc2ccc(/C=N/NC(=O)c3ccccc3O)cc2)c1	21.8	15.3	-7.1	2.7	4.5	-0.8	/
CCC1(C(=O)OC)NC(c2ccco2)C2C(=O)N(c3ccc(F)cc3)C(=O)C21 (configuration not stated)	-2.3	11.5	-9.3	-12.9	-0.3	3.1	/
COc1ccc(C2c3ccc4ccccc4c3Oc3ncn(CCCN(C)C)c(=N)c32)cc1 (configuration not stated)	24.3	44.7*	-11.2	4.5	1.7	-2.0	42.1
Oc1nc(Nc2cccc(Cl)c2)sc1/C=C1\C=Nc2ccccc21	22.8	55.9*	4.1	-0.6	6.2	-8.0	64.3*
Cc1onc(C(=O)NN)c1C(=O)Nc1ncc(C(F)(F)F)cc1Cl	0.0	3.2	2.3	6.9	-0.2	-1.8	/
C[C@H]1CN([C@@H](C)CO)C(=O)c2cc(NC(=O)Nc3cccc4ccccc34)ccc2O[C@@H]1CN(C)Cc1ccc(-c2ccccc2)cc1	-0.1	47.8*	/	9.3	-1.7	-4.0	44.6*
COc1cc2[nH]c3c(N4CCN(c5ccccn5)CC4)ncnc3c2cc1OC	5.7	69.0*	/	2.1	2.0	7.5	69.2*
COc1ccc(N2CCN(S(=O)(=O)c3cccc4cccnc34)CC2)cc1	-4.1	7.7	/	0.2	-0.5	-12.1	/
